Results on two compounds are retold here after ChEMBL document CHEMBL3616441, “Discovery of a Selective and CNS Penetrant Negative Allosteric Modulator of Metabotropic Glutamate Receptor Subtype 3 with Antidepressant and Anxiolytic Activity in Rodents” (J Med Chem, 2015).

The subject of series [1] is MDCK. Nature of the series: Apparent permeability from basolateral to apical side in MDCK cells expressing human MDR1 gene. It counts as ADME, cell-based, Canis lupus familiaris. The conditions noted are these: dog. The gist of the method: (§1)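 Permeability and P-gp efflux measured in MDCK cells transfected with human MDR1 gene.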
Series [2] is described as follows: Volume of distribution at steady state in rat at 0.2 mg/kg, iv administered as cassette dose. As to conditions: in vivo, read-out: Vdss. It counts as ADME, organism-based.
In series [3] the test system is Mus musculus. Nature of the series: Anxiolytic activity in ip dosed CD1 mouse assessed as inhibition of marble burying behavior after 30 mins. It counts as functional, organism-based.
In series [4] the target is 5-hydroxytryptamine receptor 2B (Homo sapiens) (UniProt P41595). Kind of series: Binding affinity to 5HT2B receptor (unknown origin) at 10 uM by radioligand binding assay.
A short description of series [5]: in vivo. As to conditions: rat, ip, 10 mg/kg.
Series [6] relates to Brain. Kind of series: Fraction unbound in mouse brain. Format: ADME, tissue-based.
Series [7] concerns the target Cytochrome P450 2D6 (Homo sapiens, UniProt P10635). Kind of series: Inhibition of CYP2D6 in human liver microsomes by cocktail assay. Format: ADME. In short, it runs like this: (§2)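 Human liver microsome cocktail incubation with probe substrates for four P450s; inhibition of each isoform measured.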
A general note: Liver microsomes are vesicles of endoplasmic reticulum, rich in cytochrome P450 enzymes.

Series [8] has as its system Mus musculus. Kind of series: Anxiolytic activity in CD1 mouse assessed as inhibition of marble burying behavior at 56.6 mg/kg, ip after 30 mins. It counts as functional, organism-based.
Series [9] can be described thus: AUC (0 to infinity) in mouse at 10 mg/kg, ip. Format: ADME, organism-based. The arrangement: dose 10 mg/kg, time infinity, route intraperitoneal. The conditions noted are these: in vivo.
Series [10] can be described thus: AUC (0 to infinity) in rat at 10 mg/kg, ip. It counts as ADME, organism-based. Also on record: dose 10 mg/kg, time infinity, route intraperitoneal. As to conditions: in vivo.
Series [11] in a line: Plasma clearance in rat at 1 mg/kg, iv and 3 mg/kg, po. It counts as ADME, organism-based. In short, it runs like this: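 Rat PK, n = 2 each route. IV: 1.0 mg/kg as solution in 10% EtOH, 50% PEG 400, 40% saline (1 mg/mL). Oral: 3.0 mg/kg as fine microsuspension in 0.1% Tween 80 and 0.5% methyl cellulose in H2O (0.3 mg/mL). Plasma clearance and bioavailability derived from plasma levels.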

Series [12] in a line: Volume of distribution at steady state in rat at 1 mg/kg, iv and 3 mg/kg, po. It counts as ADME, organism-based. As to conditions: in vivo, read-out: Vdss. In short, it runs like this: (§3)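 Rat IV PK, n = 2, 1.0 mg/kg as solution in 10% EtOH, 50% PEG 400, 40% saline (1 mg/mL); oral arm 3.0 mg/kg as fine microsuspension in 0.1% Tween 80 and 0.5% methyl cellulose in H2O (0.3 mg/mL).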

The target of series [13] is Cytochrome P450 3A4 (Homo sapiens, UniProt P08684). Nature of the series: Inhibition of CYP3A4 in human liver microsomes by cocktail assay. It counts as ADME. The gist of the method:
as §2

Series [14] concerns Plasma. Nature of the series: Fraction unbound in rat plasma. It counts as ADME, cell-free.
Series [15] is described as follows: Half life in rat at 0.2 mg/kg, iv administered as cassette dose. Format: ADME, organism-based. As to conditions: in vivo.
Series [16] has as its system MDCK. Nature of the series: Apparent permeability from apical to basolateral side in MDCK cells expressing human MDR1 gene. It counts as ADME, cell-based, Canis lupus familiaris. As to conditions: dog. In short, it runs like this:
as §1

Series [17] is described as follows: Plasma clearance in rat at 0.2 mg/kg, iv administered as cassette dose. Format: ADME, organism-based.
A short description of series [18]: Cmax in mouse at 10 mg/kg, ip. It counts as ADME, organism-based. The arrangement: dose 10 mg/kg, route intraperitoneal. As to conditions: in vivo.
Series [19] in a line: Oral bioavailability in rat at 3 mg/kg. Format: ADME, organism-based. As to conditions: in vivo.
The target of series [20] is T1, Cytochrome P450 1A2 (Homo sapiens, UniProt P05177).
T1 sequence (P05177 whole entry): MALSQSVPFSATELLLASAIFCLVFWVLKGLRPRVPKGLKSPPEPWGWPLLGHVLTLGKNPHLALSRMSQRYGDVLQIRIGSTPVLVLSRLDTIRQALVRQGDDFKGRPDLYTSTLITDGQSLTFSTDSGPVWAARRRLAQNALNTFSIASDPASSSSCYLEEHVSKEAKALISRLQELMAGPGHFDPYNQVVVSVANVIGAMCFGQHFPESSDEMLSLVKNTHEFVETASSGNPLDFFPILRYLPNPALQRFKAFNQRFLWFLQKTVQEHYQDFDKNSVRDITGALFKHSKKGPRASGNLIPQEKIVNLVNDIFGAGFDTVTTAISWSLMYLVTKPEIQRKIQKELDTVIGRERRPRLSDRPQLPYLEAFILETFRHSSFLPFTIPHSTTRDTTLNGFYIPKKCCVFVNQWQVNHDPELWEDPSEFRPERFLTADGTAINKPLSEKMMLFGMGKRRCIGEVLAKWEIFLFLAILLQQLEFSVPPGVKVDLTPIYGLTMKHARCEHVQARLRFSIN
Nature of the series: Inhibition of CYP1A2 in human liver microsomes by cocktail assay. It counts as ADME.

For series [21], the target named is Metabotropic glutamate receptor 3 (Rattus norvegicus, UniProt P31422). Kind of series: Negative allosteric modulation of rat mGlu3 receptor assessed as calcium mobilization by cell based fluorescence assay. It counts as functional. In short, it runs like this:
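Cell line stably expressing rat mGlu3 with the promiscuous G-protein Gα15. Calcium mobilization with fluorescence read-out, inhibition of the glutamate response. Full concentration-response curves, top concentration 30 μM. % Glu Max is the response with 30 μM test compound as a percentage of the maximal response to 100 μM glutamate. Values averaged over n-3.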
A general note: Calcium flux is commonly read through the fluorescence of an indicator in the cells.

Series [22] has as its target Metabotropic glutamate receptor 3 (Rattus norvegicus) (UniProt P31422). Kind of series: Negative allosteric modulation of rat mGlu3 receptor assessed as amplitude response at 30 uM relative to glutamate. The gist of the method:
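Calcium mobilization in cell line stably expressing rat mGlu3 with promiscuous Gα15; fluorescence read-out; amplitude of glutamate response with 30 μM test compound expressed as percentage of maximal response (100 μM glutamate); average of n = 3.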

The target in series [23] is Cytochrome P450 2C9 (Homo sapiens, UniProt P11712). Kind of series: Inhibition of CYP2C9 in human liver microsomes by cocktail assay. Format: ADME. In short, it runs like this:
as §2

The test system of series [24] is Plasma. Kind of series: Fraction unbound in mouse plasma. It counts as ADME, cell-free.
The nature of series [25]: in vivo. The conditions noted are these: mouse, ip, 10 mg/kg.
Series [26] is described as follows: Cmax in rat at 10 mg/kg, ip. The arrangement: dose 10 mg/kg, route intraperitoneal. As to conditions: in vivo. Format: ADME, organism-based.
The subject of series [27] is Brain. Nature of the series: Fraction unbound in rat brain. It counts as ADME, tissue-based.
Series [28] is described as follows: Plasma concentration in mouse at 10 mg/kg, ip after 30 mins. Format: ADME, organism-based. The gist of the method:
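Single time-point tissue distribution in mice. Dosed IP as a fine microsuspension in 0.1% Tween 80 and 0.5% methyl cellulose in H2O (1 mg/mL). Plasma and brain were sampled 30 min post dose, n = 3.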

Series [29] addresses Metabotropic glutamate receptor 2 (Rattus norvegicus) (UniProt P31421). Nature of the series: Negative allosteric modulation of rat mGlu2 receptor assessed as calcium mobilization at 30 uM by cell based fluorescence assay. It counts as functional. In short, it runs like this:
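Rat mGlu2 calcium mobilization assay with fluorescence read-out; full concentration-response curve analysis up to 30 μM top concentration.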

Series [30] concerns the target 5-hydroxytryptamine receptor 2B (Homo sapiens) (UniProt P41595). Kind of series: Agonist activity at 5HT2B receptor (unknown origin) up to 10 uM.
Series [31] concerns the target Metabotropic glutamate receptor 5 (Rattus norvegicus, UniProt P31424). Nature of the series: Modulation of rat mGlu5 receptor assessed as calcium mobilization by cell based fluorescence assay. It counts as functional. In short, it runs like this:
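Calcium mobilization assay with fluorescence read-out in cells expressing mGlu5; full concentration-response curves; % Glu Max is the amplitude of response with 30 μM test compound as a percentage of the maximal response to 100 μM glutamate; values averaged over n-3.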

Series [32] relates to Rattus norvegicus. Nature of the series: Antidepressant activity in Sprague-Dawley rat assessed as reduction of immobility time at 56.6 mg/kg, ip measured up to 6 mins by forced swim test. Format: functional, organism-based.
Series [33] has as its target 5-hydroxytryptamine receptor 2B (Homo sapiens) (UniProt P41595). Kind of series: Antagonist activity at 5HT2B receptor (unknown origin) up to 10 uM.
Series [34] concerns Rattus norvegicus. Kind of series: Half life in rat at 1 mg/kg, iv and 3 mg/kg, po. It counts as ADME, organism-based. As to conditions: in vivo. In short, it runs like this:
as §3

SMILES strings stand for the structures. The source made the active and inactive calls.

5-hydroxytryptamine receptor 2B (Homo sapiens), sequence (P41595 whole entry): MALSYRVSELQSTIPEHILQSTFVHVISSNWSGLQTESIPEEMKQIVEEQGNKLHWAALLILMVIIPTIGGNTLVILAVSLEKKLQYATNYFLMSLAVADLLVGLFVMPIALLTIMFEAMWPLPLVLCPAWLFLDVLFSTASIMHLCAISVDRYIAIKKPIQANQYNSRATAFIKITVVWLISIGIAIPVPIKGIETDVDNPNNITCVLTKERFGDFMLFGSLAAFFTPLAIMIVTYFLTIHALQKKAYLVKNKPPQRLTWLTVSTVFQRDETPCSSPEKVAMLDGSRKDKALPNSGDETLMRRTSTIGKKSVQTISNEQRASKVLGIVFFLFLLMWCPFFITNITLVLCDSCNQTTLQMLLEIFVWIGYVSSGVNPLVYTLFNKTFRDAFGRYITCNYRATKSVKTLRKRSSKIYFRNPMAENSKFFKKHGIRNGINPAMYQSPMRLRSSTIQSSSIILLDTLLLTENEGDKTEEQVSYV
Metabotropic glutamate receptor 2 (Rattus norvegicus), sequence (P31421 19-872 limits assumed): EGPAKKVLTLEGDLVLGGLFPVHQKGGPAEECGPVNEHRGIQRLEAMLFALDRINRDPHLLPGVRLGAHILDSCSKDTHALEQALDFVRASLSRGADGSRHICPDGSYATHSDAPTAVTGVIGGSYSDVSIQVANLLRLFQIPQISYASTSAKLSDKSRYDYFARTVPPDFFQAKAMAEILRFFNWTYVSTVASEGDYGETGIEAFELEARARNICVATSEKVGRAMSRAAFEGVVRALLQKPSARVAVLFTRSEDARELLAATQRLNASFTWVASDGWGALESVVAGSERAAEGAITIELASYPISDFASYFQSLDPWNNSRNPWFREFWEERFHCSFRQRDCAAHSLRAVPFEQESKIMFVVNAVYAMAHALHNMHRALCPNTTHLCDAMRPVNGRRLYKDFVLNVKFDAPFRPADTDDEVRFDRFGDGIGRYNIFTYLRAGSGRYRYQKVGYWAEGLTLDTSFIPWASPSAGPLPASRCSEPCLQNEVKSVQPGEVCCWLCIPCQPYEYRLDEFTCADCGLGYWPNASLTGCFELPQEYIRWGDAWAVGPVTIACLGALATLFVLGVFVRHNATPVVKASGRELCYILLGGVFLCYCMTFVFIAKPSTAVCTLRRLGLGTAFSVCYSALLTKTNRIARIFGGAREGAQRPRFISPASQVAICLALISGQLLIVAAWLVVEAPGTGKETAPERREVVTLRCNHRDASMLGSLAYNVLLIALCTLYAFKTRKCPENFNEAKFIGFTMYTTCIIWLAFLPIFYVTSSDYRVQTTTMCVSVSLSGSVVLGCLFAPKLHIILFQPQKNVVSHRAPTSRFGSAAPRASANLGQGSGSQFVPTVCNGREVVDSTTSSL
Metabotropic glutamate receptor 3, sequence (P31422 whole entry): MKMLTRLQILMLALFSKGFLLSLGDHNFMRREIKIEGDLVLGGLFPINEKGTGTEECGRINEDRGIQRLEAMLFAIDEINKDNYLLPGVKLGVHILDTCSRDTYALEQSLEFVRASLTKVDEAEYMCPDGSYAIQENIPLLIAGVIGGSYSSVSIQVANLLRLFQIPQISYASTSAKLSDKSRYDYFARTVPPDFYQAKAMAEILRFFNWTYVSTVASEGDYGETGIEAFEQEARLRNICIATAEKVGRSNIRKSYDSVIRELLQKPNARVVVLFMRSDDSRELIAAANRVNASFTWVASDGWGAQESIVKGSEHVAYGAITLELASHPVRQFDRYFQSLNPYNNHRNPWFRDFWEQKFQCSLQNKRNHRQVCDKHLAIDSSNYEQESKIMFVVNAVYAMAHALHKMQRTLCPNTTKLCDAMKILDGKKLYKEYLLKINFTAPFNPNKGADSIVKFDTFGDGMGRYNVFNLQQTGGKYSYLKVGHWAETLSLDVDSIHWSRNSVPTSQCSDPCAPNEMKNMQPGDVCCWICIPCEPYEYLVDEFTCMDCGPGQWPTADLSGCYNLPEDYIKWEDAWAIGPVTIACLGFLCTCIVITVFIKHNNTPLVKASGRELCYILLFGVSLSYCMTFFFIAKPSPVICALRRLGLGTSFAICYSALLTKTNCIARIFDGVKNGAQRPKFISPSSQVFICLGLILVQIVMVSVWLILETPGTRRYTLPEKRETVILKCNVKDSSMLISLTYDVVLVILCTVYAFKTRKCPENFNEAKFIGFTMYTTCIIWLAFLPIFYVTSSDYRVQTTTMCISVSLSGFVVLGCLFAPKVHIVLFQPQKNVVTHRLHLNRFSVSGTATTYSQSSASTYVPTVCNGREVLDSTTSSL
Cytochrome P450 2D6, sequence (P10635 whole entry, canonical isoform): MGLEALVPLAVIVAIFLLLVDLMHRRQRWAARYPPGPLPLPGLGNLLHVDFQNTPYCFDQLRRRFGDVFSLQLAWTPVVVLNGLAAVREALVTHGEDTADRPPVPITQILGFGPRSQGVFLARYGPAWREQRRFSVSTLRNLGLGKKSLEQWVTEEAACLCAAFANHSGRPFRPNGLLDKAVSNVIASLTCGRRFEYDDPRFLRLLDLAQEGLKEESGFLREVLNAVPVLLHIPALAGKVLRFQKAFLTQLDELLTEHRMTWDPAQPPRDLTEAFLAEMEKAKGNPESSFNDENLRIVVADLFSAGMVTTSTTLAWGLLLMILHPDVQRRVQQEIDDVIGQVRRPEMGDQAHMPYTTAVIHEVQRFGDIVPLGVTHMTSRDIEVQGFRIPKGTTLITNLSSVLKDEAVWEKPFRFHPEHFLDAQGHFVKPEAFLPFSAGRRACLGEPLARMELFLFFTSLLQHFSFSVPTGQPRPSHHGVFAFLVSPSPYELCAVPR
Metabotropic glutamate receptor 3 (Rattus norvegicus), sequence (P31422 23-879 limits assumed): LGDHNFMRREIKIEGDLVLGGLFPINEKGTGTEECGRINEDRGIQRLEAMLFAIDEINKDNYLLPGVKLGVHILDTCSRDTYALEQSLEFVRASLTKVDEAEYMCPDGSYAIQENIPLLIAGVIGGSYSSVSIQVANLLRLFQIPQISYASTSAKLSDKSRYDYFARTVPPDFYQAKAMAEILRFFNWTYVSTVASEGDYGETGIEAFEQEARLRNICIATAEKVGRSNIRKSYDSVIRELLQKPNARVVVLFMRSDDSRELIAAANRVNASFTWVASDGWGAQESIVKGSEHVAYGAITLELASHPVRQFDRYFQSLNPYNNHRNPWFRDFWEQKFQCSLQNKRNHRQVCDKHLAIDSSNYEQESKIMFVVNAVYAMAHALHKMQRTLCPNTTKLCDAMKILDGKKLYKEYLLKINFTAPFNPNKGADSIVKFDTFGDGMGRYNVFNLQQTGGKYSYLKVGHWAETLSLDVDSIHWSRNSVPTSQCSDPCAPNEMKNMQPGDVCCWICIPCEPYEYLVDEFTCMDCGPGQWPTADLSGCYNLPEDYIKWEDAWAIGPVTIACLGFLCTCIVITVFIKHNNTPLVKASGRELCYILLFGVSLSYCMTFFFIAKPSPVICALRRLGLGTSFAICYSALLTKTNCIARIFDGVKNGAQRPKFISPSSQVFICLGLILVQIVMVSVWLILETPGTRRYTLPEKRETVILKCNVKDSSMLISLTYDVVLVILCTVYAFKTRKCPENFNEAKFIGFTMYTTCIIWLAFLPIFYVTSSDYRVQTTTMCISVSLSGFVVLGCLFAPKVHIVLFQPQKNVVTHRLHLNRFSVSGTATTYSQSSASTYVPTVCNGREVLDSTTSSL
Cytochrome P450 2C9, sequence (P11712 whole entry): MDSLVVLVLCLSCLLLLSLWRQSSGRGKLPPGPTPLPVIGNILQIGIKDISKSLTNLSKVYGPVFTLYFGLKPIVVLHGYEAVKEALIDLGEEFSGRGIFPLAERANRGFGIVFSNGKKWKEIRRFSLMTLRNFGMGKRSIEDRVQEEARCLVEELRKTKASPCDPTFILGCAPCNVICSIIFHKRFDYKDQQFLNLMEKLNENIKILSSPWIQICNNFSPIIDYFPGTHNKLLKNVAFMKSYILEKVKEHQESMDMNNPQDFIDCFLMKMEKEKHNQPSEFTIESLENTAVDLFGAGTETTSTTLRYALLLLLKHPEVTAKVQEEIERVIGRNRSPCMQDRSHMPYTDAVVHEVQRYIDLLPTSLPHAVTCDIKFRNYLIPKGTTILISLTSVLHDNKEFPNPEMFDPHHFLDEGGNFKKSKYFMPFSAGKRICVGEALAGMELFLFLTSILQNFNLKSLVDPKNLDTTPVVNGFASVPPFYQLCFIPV
Cytochrome P450 3A4, sequence (P08684 whole entry): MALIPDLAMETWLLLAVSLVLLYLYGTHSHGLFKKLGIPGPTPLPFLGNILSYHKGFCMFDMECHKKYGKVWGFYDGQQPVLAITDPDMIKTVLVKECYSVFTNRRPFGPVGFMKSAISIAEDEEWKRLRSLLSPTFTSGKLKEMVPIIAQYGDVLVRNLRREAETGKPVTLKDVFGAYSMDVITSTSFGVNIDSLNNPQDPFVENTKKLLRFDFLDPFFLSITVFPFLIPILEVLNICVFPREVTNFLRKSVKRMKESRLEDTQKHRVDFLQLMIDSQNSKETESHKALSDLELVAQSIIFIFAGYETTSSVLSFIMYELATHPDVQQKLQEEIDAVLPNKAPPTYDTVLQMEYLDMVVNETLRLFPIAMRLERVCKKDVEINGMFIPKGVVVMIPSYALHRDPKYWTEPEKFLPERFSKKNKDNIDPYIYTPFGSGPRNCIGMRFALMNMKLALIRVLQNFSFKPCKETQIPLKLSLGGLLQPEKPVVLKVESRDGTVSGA

Consider `C[C@@H]1CN(c2cccnc2F)C(=O)c2cc(COc3ccc(Cl)cn3)nn21`, for which the Papp is on record as 49.9 ×10⁻⁶ cm/s in series [1] and 45 ×10⁻⁶ cm/s in [16]. In addition, the Vd came out at 1.6 L/kg in [2] and 1.4 L/kg in series [12]. The inhibition result in series [3] was “Dose-dependent effect”; in [4], 65%. Moreover, the values for the Tmax in series [5] and in [25] were 12.3 min and 30 min, respectively. The Fu was 0.035 in series [6], 0.083 in series [14], 0.163 in [24] and 0.052 in [27]. For the same compound, the half-inhibitory concentration (IC50) is more than 30 µM in series [7]; more than 30 µM in [13]; more than 30 µM in [20]; 0.392 µM in [21]; 25.6 µM in series [23]. For the same compound, the inhibition entry in series [8] was “Active”. Also, the AUC(0-inf) was 7.26 µM·h in series [9] and 11.5 µM·h in [10]. The clearance in series [11] came to 30 mL/min/kg; in [17] it was 37 mL/min/kg. This compound showed a half-life in [15] of 42 min. Moreover, the Cmax in series [18] was found to be 4.48 µM; in [26] it was 4.57 µM. This compound came in with a bioavailability in series [19] of 60%. For the same compound, in series [22], the Activity was 1.71%. The concentration at 0.5 h in series [28] amounted to 2.29 µM. Also, the result in series [29] and in [30] was inactive. Further, the EC50 in series [31] is more than 30 µM. Also, the result in series [32] and in [33] was Active. In [34], this compound had a t1/2 of 49 min.
As for `C[C@@H]1CN(c2ccc(F)cc2)C(=O)c2cc(COc3ccccn3)nn21`, in series [29], the outcome was inactive.

As usually defined, the Papp is the rate of passage across a membrane or cell layer, normalised by area and donor concentration. What is called inhibition is the relative decrease from the control value, in per cent. What is called Tmax is the time from dosing to the highest level. In general, IC50 refers to the point on the concentration scale where inhibition reaches its midpoint. Broadly, the AUC(0-inf) is the area under the concentration-time curve extrapolated to infinity. The low end stands for low exposure, the high end for high exposure. What is called half-life is the time needed for the level to fall by half in the phase considered. A word on the Cmax: it is the peak of the concentration-time curve. As usually defined, the bioavailability is dose-corrected exposure relative to a reference, in per cent. Low values mean little systemic uptake, high ones much systemic uptake. The term EC50 denotes the concentration at which the effect is half-maximal.
